Experiment [1] concerns Schistosoma mansoni. Put plainly: Antischistosomal activity against NMRI mouse juvenile Schistosoma mansoni infection model assessed as reduction of total worm burden at 200 mg/kg, po after 28 days. The format is functional. Further details: scale not given: the % may be the effect or the level left. The procedure, abridged: (§1)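 Juvenile-infection model: mice carrying Liberian-strain S. mansoni got one oral dose at day 21 postinfection, as a suspension in 7% Tween 80/3% ethanol. There were 3–5 per group, plus untreated controls. Necropsy by exsanguination followed 28 days after treatment. Liver and mesenteric-vein worms were collected, sexed and counted. Total and female burden reductions were calculated versus controls, with Kruskal-Wallis testing.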

The test system of experiment [2] is Schistosoma mansoni. Put plainly: Antischistosomal activity against NMRI mouse juvenile Schistosoma mansoni infection model assessed as reduction of female worm burden at 200 mg/kg, po after 28 days. Type of experiment: functional. Further details: scale not given: the % may be the effect or the level left. Put shortly: as §1
The test system of experiment [3] is Schistosoma mansoni. Put plainly: Antischistosomal activity against NMRI mouse adult Schistosoma mansoni infection model assessed as reduction of total worm burden at 400 mg/kg, po after 28 days. The format is functional. Further details: scale not given: the % may be the effect or the level left. Put shortly: (§2)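 Mice with a Liberian-strain S. mansoni infection were dosed at 49 days postinfection with a single oral dose of compound suspended in 7% Tween 80/3% ethanol. Groups held 3–5 animals, with untreated controls. At 28 days posttreatment, animals were killed by bleeding. Worms in liver and mesenteric veins were removed, sexed and counted. Reductions were calculated against controls and tested by Kruskal-Wallis.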

For experiment [4], the system named is Schistosoma mansoni. Put plainly: Antischistosomal activity against NMRI mouse adult Schistosoma mansoni infection model assessed as reduction of female worm burden at 400 mg/kg, po after 28 days. Further details: scale not given: the % may be the effect or the level left. The format is functional. The procedure, abridged: as §2
The test system of experiment [5] is Schistosoma mansoni. Put plainly: Antischistosomal activity against NMRI mouse adult Schistosoma mansoni infection model assessed as number of cured mouse at 400 mg/kg, po after 28 days. The format is functional, organism-based. Further details: dose 400 mg/kg. Put shortly:
as §2

The subject of experiment [6] is Schistosoma mansoni. Put plainly: Antischistosomal activity against NMRI mouse juvenile Schistosoma mansoni infection model assessed as number of cured mouse at 200 mg/kg, po after 28 days. The format is functional, organism-based. Further details: dose 200 mg/kg. Put shortly: as §1

Structures are written as SMILES. Active and inactive are the calls of the source. The rule behind the calls is not given here.

With `C1CCC2(CC1)OOC1(O2)C2CC3CC(C2)CC1C3` (stereo not given), the Activity in the experiment on Schistosoma mansoni [1] is reported as 82%; in the experiment with Schistosoma mansoni [2], 79.2%; in the experiment with Schistosoma mansoni [3], 29.1%; in the experiment on Schistosoma mansoni [4], 29.3%. Moreover, the outcome in the experiment on Schistosoma mansoni [5] and in the experiment on Schistosoma mansoni [6] was inactive.

Consider `C1CCC2(CC1)OOC1(CCCCC1)O2`, for which the Activity with Schistosoma mansoni [1] was 22.9%; in the experiment with Schistosoma mansoni [2], 26.4%. Moreover, in the experiment with Schistosoma mansoni [6], the outcome was inactive.

In the case of `C1CCC2(CC1)COC1(OO2)C2CC3CC(C2)CC1C3` (stereo not given), the Activity with Schistosoma mansoni [1] was 5.4%; in the experiment on Schistosoma mansoni [2] it was 3.9%. The outcome with Schistosoma mansoni [6] was inactive.

With `C1CCC2(CC1)COC1(CCCCC1)OO2`, the Activity with Schistosoma mansoni [1] and in the experiment on Schistosoma mansoni [2] was 0% throughout. Further, the result in the experiment with Schistosoma mansoni [6] was inactive.

The values above are taken from ChEMBL document CHEMBL1147111, “In vitro and in vivo activities of synthetic trioxolanes against major human schistosome species” (Antimicrob Agents Chemother, 2007).
